pIC50: −log10 of the molar value. The source made the active and inactive calls. The calls are words filed in the database; no cut-off is given here.
Columns and labels:
HUVEC [1] = assay: Inhibition of FBS-induced capillary-like network organization in human HUVEC at 0.001 to 10 uM after 6 hrs by matrigel assay; type: functional, cell-based
In short: (§1)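 Matrigel (10 mg/mL) polymerized 1 h at 37 °C. HUVEC (50x10^4/well) in complete medium with 10% FBS, with or without inhibitor at various concentrations, layered on top. After 6 h, capillary-like organization imaged by inverted microscope; mesh number counted as tubulogenic efficiency.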

[2] = target: T1, Matrix metalloproteinase-9 (Homo sapiens, UniProt P14780); assay: Inhibition of recombinant human activated-MMP9 using Mca-Lys-Pro-Leu-Gly-Leu-Dap(Dnp)-Ala-Arg-NH2 as fluorogenic substrate incubated for 4 hrs followed by substrate addition measured every 10 secs for 20 mins by fluorometric assay
In short: (§2)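 Recombinant human MMPs. Pro-forms activated with APMA: MMP-2 2 mM 1 h, MMP-9 1 mM 1 h, MMP-1 2 mM 2 h, MMP-13 1 mM 35 min, all 37 °C. MMP-3 activated with trypsin 4.4 µg/mL 30 min, then soybean trypsin inhibitor. Final enzyme 0.5 (MMP-2), 1.3 (MMP-9), 1.0 (MMP-14cd), 2.0 (MMP-1), 0.66 (MMP-13), 5 nM (MMP-3). Preincubated with inhibitor 4 h at 25 °C in Tris 50 mM pH 7.5, NaCl 150 mM, CaCl2 10 mM, Brij 35 0.05%, DMSO 1%. Substrate 2 µM final; fluorescence (ex 325/em 395 nm) every 10 s for 20 min. IC50 from vi/vo = 1/(1+[I]/IC50).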

[3] = target: T1, Matrix metalloproteinase-9; conditions: HUVEC, 0.1 uM
[4] = target: Matrix metalloproteinase-14 (Homo sapiens, UniProt P50281); assay: Inhibition of recombinant human catalytic domain MMP14 using Mca-Lys-Pro-Leu-Gly-Leu-Dap(Dnp)-Ala-Arg-NH2 as fluorogenic substrate incubated for 4 hrs followed by substrate addition measured every 10 secs for 20 mins by fluorometric assay; in short: as §2
HUVEC [5] = assay: Inhibition of FBS-induced network efficiency of human HUVEC assessed as reduction of number of meshes at 0.001 to 10 uM after 6 hrs by matrigel assay; type: functional, cell-based; in short: as §1
HUVEC [6] = assay: Inhibition of cell migration in human HUVEC at 0.001 to 10 uM after 6 hrs using modified Boyden chambers; type: functional, cell-based
In short: (§3)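 Modified Boyden chamber. HUVEC (5x10^4), PBS-washed, in serum-free medium with or without inhibitor in upper compartment; 10% FBS or serum-free medium below. 8 µm polycarbonate filters coated with collagen 50 µg/mL (migration, 6 h) or matrigel 1 mg/mL (invasion, overnight). Cells on lower surface ethanol-fixed, stained, counted blind in eight fields. Three experiments in duplicate; one-way ANOVA.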

HUVEC [7] = assay: Inhibition of FBS-induced cell invasion in human HUVEC after overnight incubation using modified Boyden chambers; type: functional, cell-based; in short: as §3
[8] = target: T2, 72 kDa type IV collagenase (Homo sapiens, UniProt P08253); assay: Inhibition of MMP2 gelatinase activity in human HUVEC at 0.1 uM by gel zymography
In short: (§4)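 Gelatin zymography on 10% polyacrylamide gels with 0.1% gelatin and SDS, samples unheated. Gels renatured 30 min at room temperature. Either untreated-HUVEC conditioned medium run and gel lane slices developed overnight at 37 °C in developing buffer containing inhibitor, or medium from inhibitor-treated HUVEC developed overnight without inhibitor. Coomassie stained; bands quantified by densitometry.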
Target sequence in this assay (P08253 110-660 limits assumed): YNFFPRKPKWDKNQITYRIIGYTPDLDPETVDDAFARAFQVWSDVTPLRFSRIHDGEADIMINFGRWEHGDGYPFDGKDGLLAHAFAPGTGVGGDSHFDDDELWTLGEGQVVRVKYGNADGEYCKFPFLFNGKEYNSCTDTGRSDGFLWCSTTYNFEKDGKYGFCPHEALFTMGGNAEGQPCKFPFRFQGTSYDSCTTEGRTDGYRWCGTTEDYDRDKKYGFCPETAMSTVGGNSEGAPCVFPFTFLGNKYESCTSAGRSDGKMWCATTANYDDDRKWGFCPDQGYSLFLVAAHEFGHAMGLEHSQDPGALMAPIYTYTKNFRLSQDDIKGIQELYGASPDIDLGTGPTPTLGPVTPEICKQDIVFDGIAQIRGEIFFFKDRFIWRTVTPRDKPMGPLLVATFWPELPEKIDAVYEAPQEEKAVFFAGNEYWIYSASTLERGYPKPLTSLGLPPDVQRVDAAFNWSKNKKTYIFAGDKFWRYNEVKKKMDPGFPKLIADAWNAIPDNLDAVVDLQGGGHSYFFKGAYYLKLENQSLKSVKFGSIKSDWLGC

[9] = target: T1, Matrix metalloproteinase-9; assay: Inhibition of MMP9 gelatinase activity in human HUVEC by gel zymography; in short: as §4
[10] = target: T2, 72 kDa type IV collagenase; assay: Inhibition of MMP2 gelatinase activity in human HUVEC by gel zymography; in short: as §4
Target sequence in this assay (P08253 110-660 limits assumed): as above

Stromelysin-1 = Stromelysin-1 (Homo sapiens, UniProt P08254); assay: Inhibition of recombinant human activated-MMP3 using Mca-Lys-Pro-Leu-Gly-Leu-Dap(Dnp)-Ala-Arg-NH2 as fluorogenic substrate incubated for 4 hrs followed by substrate addition measured every 10 secs for 20 mins by fluorometric assay; in short: as §2
Interstitial collagenase = target: T3, Interstitial collagenase (Homo sapiens, UniProt P03956); assay: Inhibition of recombinant human activated-MMP1 using Mca-Lys-Pro-Leu-Gly-Leu-Dap(Dnp)-Ala-Arg-NH2 as fluorogenic substrate incubated for 4 hrs followed by substrate addition measured every 10 secs for 20 mins by fluorometric assay; in short: as §2
T3 sequence (P03956 whole entry): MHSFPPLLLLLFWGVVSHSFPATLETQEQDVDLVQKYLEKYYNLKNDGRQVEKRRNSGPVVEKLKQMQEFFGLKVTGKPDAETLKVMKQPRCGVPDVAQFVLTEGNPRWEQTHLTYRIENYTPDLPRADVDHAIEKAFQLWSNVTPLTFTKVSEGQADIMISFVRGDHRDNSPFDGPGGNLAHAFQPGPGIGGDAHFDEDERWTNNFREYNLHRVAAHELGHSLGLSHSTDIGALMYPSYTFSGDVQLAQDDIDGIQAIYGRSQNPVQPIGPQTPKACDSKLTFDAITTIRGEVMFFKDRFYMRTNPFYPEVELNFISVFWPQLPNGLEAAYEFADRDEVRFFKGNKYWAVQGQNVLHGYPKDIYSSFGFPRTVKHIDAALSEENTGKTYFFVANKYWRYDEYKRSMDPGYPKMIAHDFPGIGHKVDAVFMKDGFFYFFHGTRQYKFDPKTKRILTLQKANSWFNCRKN

[11] = target: T2, 72 kDa type IV collagenase; assay: Inhibition of recombinant human activated-MMP2 using Mca-Lys-Pro-Leu-Gly-Leu-Dap(Dnp)-Ala-Arg-NH2 as fluorogenic substrate incubated for 4 hrs followed by substrate addition measured every 10 secs for 20 mins by fluorometric assay; in short: as §2
Target sequence in this assay (P08253 whole entry): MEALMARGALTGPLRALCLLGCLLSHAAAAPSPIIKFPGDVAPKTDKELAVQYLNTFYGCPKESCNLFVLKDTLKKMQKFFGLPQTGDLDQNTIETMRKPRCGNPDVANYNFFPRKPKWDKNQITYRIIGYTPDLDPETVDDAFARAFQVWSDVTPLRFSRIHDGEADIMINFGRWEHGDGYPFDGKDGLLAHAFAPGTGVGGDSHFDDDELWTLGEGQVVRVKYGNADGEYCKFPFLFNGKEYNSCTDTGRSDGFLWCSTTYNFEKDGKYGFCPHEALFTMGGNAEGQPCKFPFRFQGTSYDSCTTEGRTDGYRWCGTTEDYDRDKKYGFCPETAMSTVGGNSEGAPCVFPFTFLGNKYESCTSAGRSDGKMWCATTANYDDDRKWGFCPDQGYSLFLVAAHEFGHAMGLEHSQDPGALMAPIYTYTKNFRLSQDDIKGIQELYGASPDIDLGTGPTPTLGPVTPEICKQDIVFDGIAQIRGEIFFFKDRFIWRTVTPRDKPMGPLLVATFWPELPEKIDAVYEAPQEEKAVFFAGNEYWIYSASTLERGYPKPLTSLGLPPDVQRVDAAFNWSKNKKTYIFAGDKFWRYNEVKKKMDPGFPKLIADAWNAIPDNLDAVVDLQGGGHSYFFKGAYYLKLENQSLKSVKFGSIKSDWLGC

[12] = target: T2, 72 kDa type IV collagenase; assay: Inhibition of MMP2 gelatinase activity in human HUVEC at 0.001 to 10 uM by gel zymography; in short: as §4
Target sequence in this assay (P08253 110-660 limits assumed): as the sequence (P08253 110-660 limits assumed) above

HUVEC [13] = assay: Inhibition of FBS-induced cell invasion in human HUVEC at 0.001 to10 uM after overnight incubation using modified Boyden chambers; type: functional, cell-based; in short: as §3
[14] = target: T1, Matrix metalloproteinase-9; assay: Inhibition of MMP9 gelatinase activity in human HUVEC at 0.001 to 10 uM by gel zymography; in short: as §4
Collagenase 3 = Collagenase 3 (Homo sapiens, UniProt P45452); assay: Inhibition of recombinant human activated-MMP13 using Mca-Lys-Pro-Leu-Gly-Leu-Dap(Dnp)-Ala-Arg-NH2 as fluorogenic substrate incubated for 4 hrs followed by substrate addition measured every 10 secs for 20 mins by fluorometric assay; in short: as §2
HUVEC [15] = assay: Inhibition of PMA-stimulated MMP2 mRNA expression in human HUVEC after 24 hrs by QT-PCR analysis; type: functional, cell-based
In short: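 HUVEC starved, PMA pre-treated (30 nM, 3 h), then exposed to inhibitor for 24 h before RNA extraction. Real-time PCR with SYBR Green, 45 cycles (95 °C 10 s, 60 °C 15 s, 72 °C 15 s), with melting-curve check.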

HUVEC [16] = assay: Inhibition of PMA-stimulated MMP2 protein expression in human HUVEC after 24 hrs by Western blot analysis relative to control; type: functional
In short: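 HUVEC (2x10^6) seeded, attached one day, starved 6 h in serum-free medium with 2% BSA. Pre-treated 3 h with 30 nM PMA, then exposed to inhibitor (10 µM) or DMSO vehicle for 24 h. Conditioned media and cell proteins collected. Equal protein on 10% SDS-PAGE, PVDF blot, milk block, anti-MMP-2, MMP-9 and β-actin antibodies, HRP/ECL detection.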

T1 sequence (P14780 whole entry): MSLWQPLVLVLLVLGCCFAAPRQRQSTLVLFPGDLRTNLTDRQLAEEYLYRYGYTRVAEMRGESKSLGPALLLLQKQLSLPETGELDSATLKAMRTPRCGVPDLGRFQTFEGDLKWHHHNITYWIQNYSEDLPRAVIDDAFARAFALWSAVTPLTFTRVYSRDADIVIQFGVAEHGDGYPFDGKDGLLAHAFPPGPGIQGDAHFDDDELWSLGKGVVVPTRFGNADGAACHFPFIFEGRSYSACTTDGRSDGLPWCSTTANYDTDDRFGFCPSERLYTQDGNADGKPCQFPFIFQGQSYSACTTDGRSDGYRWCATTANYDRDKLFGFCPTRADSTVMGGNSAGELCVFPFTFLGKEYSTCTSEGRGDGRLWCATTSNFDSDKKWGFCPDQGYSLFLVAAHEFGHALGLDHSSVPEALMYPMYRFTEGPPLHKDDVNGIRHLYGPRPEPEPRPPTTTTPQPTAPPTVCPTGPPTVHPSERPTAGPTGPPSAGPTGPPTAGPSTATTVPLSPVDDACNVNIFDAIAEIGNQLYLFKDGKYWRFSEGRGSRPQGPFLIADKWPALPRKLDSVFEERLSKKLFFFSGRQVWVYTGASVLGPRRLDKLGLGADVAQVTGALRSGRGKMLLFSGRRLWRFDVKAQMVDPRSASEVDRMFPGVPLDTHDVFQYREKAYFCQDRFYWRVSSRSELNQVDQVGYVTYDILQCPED
Chain of Stromelysin-1 (P08254 whole entry): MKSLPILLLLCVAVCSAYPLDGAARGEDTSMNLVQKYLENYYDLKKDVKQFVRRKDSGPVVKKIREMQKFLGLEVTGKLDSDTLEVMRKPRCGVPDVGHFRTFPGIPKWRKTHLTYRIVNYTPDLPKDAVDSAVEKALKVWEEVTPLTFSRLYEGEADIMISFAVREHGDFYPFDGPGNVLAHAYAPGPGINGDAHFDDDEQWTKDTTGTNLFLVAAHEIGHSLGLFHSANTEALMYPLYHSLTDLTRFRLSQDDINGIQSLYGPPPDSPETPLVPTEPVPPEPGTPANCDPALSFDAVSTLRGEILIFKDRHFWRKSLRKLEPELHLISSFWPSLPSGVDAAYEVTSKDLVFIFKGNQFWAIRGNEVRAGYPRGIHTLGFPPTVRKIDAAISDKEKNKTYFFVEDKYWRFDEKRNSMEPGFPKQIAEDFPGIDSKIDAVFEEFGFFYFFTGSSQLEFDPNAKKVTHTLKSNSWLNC

COc1ccc(-c2ccc(S(=O)(=O)N(OC(C)C)[C@H](CCNC(C)=O)C(=O)NO)cc2)cc1
inhibition (HUVEC [1]): Active
pIC50 [2]: 8.70
inhibition [3]: Active
pIC50 [4]: 7.64
inhibition (HUVEC [5]): Active
inhibition (HUVEC [6]): Active
inhibition (HUVEC [7]): Dose-dependent effect
inhibition [8]: Active
inhibition [9]: Dose-dependent effect
inhibition [10]: Dose-dependent effect
pIC50 (Stromelysin-1): 7.70
pIC50 (Interstitial collagenase): 6.18

CC(C)ON([C@H](CCNC(=O)Cc1ccccc1)C(=O)NO)S(=O)(=O)c1ccc(-c2ccccc2)cc1
pIC50 [2]: 8.19
pIC50 [11]: 8.85
pIC50 (Stromelysin-1): 6.92
pIC50 (Interstitial collagenase): 5.89

CC(=O)NCC[C@H](C(=O)NO)N(OC(C)C)S(=O)(=O)c1ccccc1
inhibition (HUVEC [1]): inactive
inhibition [12]: inactive
inhibition (HUVEC [13]): inactive
pIC50 [2]: 5.41
inhibition [14]: inactive
pIC50 [4]: 5.26
inhibition (HUVEC [5]): inactive
inhibition (HUVEC [6]): inactive
pIC50 (Collagenase 3): 5.74
inhibition (HUVEC [15]): inactive
pIC50 [11]: 6.23
fold change (FC) (HUVEC [16]): 0.9
pIC50 (Interstitial collagenase): 4.59

CC(=O)NCC[C@H](C(=O)NO)N(OC(C)C)S(=O)(=O)c1ccc(-c2ccccc2)cc1
pIC50 [2]: 8.19
pIC50 (Stromelysin-1): 7.33
pIC50 (Interstitial collagenase): 6.55

Reference: ChEMBL document CHEMBL3616369, “N-O-Isopropyl Sulfonamido-Based Hydroxamates as Matrix Metalloproteinase Inhibitors: Hit Selection and in Vivo Antiangiogenic Activity” (J Med Chem, 2015)
